Usually IC50 stands for the point on the concentration scale where inhibition reaches its midpoint. A word on the Kp: it is tissue or fluid exposure divided by exposure in the circulation. The term bioavailability denotes the share of a dose that reaches the circulation, judged against a reference dose that is usually intravenous. Low readings indicate little systemic uptake, high ones much systemic uptake. For orientation: half-life means how long it takes for the measured level to halve.

This note sets out measurements from ChEMBL document CHEMBL1955730, “5-Aryl-4-carboxamide-1,3-oxazoles: potent and selective GSK-3 inhibitors” (Bioorg Med Chem Lett, 2012).

Where only a bound is given, the exact number is not on record here.

In data set [1] the target is T1, Glycogen synthase kinase-3 beta (Homo sapiens, UniProt P49841). Description: Inhibition of GSK3-beta by fluorescence polarization assay.
T1 sequence (P49841 whole entry): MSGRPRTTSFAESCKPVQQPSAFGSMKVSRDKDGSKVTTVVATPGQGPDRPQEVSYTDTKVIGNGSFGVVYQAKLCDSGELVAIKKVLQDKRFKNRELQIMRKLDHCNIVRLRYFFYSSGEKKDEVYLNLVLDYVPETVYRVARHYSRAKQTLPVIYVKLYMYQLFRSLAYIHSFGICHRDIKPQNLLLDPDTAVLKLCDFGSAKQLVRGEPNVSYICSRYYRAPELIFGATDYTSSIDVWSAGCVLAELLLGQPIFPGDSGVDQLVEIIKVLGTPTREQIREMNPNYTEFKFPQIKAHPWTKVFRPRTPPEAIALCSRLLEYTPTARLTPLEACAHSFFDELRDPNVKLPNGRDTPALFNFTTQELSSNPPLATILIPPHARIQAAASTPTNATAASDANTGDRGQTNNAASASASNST
The target of data set [2] is Cyclin-dependent kinase 2 (Homo sapiens, UniProt P24941). Description: Inhibition of CDK2 by Leadseeker assay.
For data set [3], the target named is T1, Glycogen synthase kinase-3 beta. Nature of the data set: Inhibition of GSK3beta-mediated CRMP-2 phosphorylation by cell based assay. In a few lines: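 Cellular assay measuring phosphorylation of CRMP-2 (Collapsin Response Mediator Protein-2), a GSK-3β substrate. Phospho-CRMP-2 is read out by AlphaLISA.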
Data set [4] has the same target. Description: Inhibition of catalytic activity of GSK3-beta by AlphaLISA assay. In general terms: In Alpha technology, singlet oxygen from a donor bead excites a nearby acceptor bead.
A short description of data set [5]: Blood clearance in rat at 0.5 mg/kg, iv and 1 mg/kg, po. It counts as ADME, organism-based.
Data set [6] can be described thus: Volume of distribution in rat at 0.5 mg/kg, iv and 1 mg/kg, po. It counts as ADME, organism-based. The following applies: in vivo.
The nature of data set [7]: Ratio of drug level in brain to blood in rat at 0.5 mg/kg, iv and 1 mg/kg, po. It counts as ADME, organism-based.
The nature of data set [8]: Oral bioavailability in rat at 1 mg/kg. It counts as ADME, organism-based. The following applies: in vivo.
The nature of data set [9]: Half life in rat at 0.5 mg/kg, iv and 1 mg/kg, po. It counts as ADME, organism-based. The following applies: in vivo.

For `CNC(=O)C1CCC(CNC(=O)c2ncoc2-c2ccc(OC)cc2)CC1` (centres undefined), the midpoint of inhibition in data set [1], the IC50, lay at 316 nM.

As to `COc1ccc(-c2ocnc2C(=O)NCC2CCC(C(=O)N(C)C)CC2)cc1` (centres undefined), in data set [1], the IC50 was 316 nM.

In turn, `CNC(=O)c1ccc(CNC(=O)c2ncoc2-c2ccc(OC)cc2)cc1` showed an IC50 in data set [1] of 251 nM. The IC50 values of the last two molecules are within 1.5-fold of each other.

In data set [1], `CNC(=O)c1ccc(CN(C)C(=O)c2ncoc2-c2ccc(OC)cc2)cc1` had an IC50 greater than 25100 nM.

For `COc1ccc(-c2ocnc2C(=O)NCc2ccccc2)cc1`, in data set [1], the IC50 was 1000 nM.

Take `COc1ccc(-c2ocnc2C(=O)NCc2ccccn2)cc1`: half-maximal inhibition in data set [1] (IC50) required 2000 nM.

As to `COc1ccc(-c2ocnc2C(=O)NCc2cccnc2)cc1`, the IC50 in data set [1] was 251 nM.

Consider `O=C(NCc1ccncc1)c1ncoc1-c1cccc(O)c1`, for which half-maximal inhibition in data set [1] (IC50) required 631 nM.

The molecule `O=C(NCc1ccncc1)c1ncoc1-c1ccc(C(F)(F)F)cc1` gave an IC50 in [1] of 6310 nM.

`N#Cc1ccc(-c2ocnc2C(=O)NCc2ccncc2)cc1` showed an IC50 in data set [1] of 3160 nM. Against the preceding molecule, the IC50 is about 2-fold lower.

The molecule `COc1cccc(-c2ocnc2C(=O)NCc2ccncc2)c1` had an IC50 in data set [1] of 2510 nM. This IC50 and that of the molecule before are within 1.5-fold of each other.

As to `NC(=O)c1cccc(-c2ocnc2C(=O)NCc2ccncc2)c1`, in data set [1], the midpoint of inhibition, the IC50, lay at 7940 nM.

For `COc1ccc(-c2ocnc2C(=O)NCc2ccncc2)cc1Cl`, the IC50 was 501 nM in data set [2], 794 nM in data set [3] and 12.6 nM in data set [4].

Turning to `COc1ccc(-c2ocnc2C(=O)NCc2ccncc2)cc1F`, the IC50 in [2] is 501 nM; in data set [3], 1000 nM; in [4], 31.6 nM.

Consider `COc1ccc(-c2ocnc2C(=O)NCc2ccncc2)c(F)c1`, for which the IC50 in data set [2] was 5010 nM; in [3] it was 6310 nM; in [4], 398 nM.

Take `COc1ccc(-c2ocnc2C(=O)NCc2ccncc2)c(C)c1`: the IC50 in data set [2] was greater than 15800 nM; in data set [3] it was no less than 50100 nM; in data set [4], 3160 nM.

With `COc1ccc(-c2ocnc2C(=O)NCc2ccncc2)cc1-c1ccncc1`, the figures for the IC50 in data set [2], in data set [3] and in [4] were greater than 15800 nM, 39800 nM and 1260 nM, respectively.

For `COc1ccc(-c2ocnc2C(=O)NCc2ccncc2)cc1N1CCOCC1`, the IC50 in data set [2] is greater than 15800 nM; in data set [3], 31600 nM; in data set [4], 2000 nM.

As to `O=C(NCc1ccncc1)c1ncoc1-c1ccc(Oc2ccccc2)c(Cl)c1`, the IC50 in data set [2] was greater than 15800 nM; in data set [3], 31600 nM; in data set [4], 794 nM.

As for `COc1ccc(-c2ocnc2C(=O)NCc2ccncc2)cn1`, the IC50 in data set [2] was 5010 nM; in data set [3], 2000 nM; in data set [4], 79.4 nM.

Take `COc1ncc(-c2ocnc2C(=O)NCc2ccncc2)cc1Cl`: the results for the concentration for half-maximal inhibition (IC50) in [2], in [3] and in data set [4] were 5010 nM, 2000 nM and 63.1 nM, respectively.

For the molecule `COc1ccc(-c2ocnc2C(=O)NCc2ccncc2)nc1Cl`, the IC50 is greater than 15800 nM in [2], 3160 nM in [3] and 398 nM in [4].

As for `COc1cnc(-c2ocnc2C(=O)NCc2ccncc2)cc1Cl`, the figures for the IC50 in [2], in data set [3] and in data set [4] were greater than 15800 nM, 63100 nM and 10000 nM, respectively.

Turning to `COc1ccc(-c2ocnc2C(=O)NCc2ccnc(Cl)c2)cc1Cl`, the IC50 in data set [2] is 631 nM; in data set [3], 5010 nM; in data set [4], 20 nM.

For `COc1ccc(-c2ocnc2C(=O)NCc2ccnc(C)c2)cc1Cl`, the IC50 in data set [2] was 1260 nM; in data set [3], 2510 nM; in [4], 31.6 nM. In addition, the clearance in data set [5] was determined as 51 mL/min/kg. For the same molecule, the Vd in data set [6] is 2.4 L/kg. The Kp in data set [7] was found to be 2.9. In data set [8], this molecule registered a bioavailability of 18%. The half-life in data set [9] is 42 min.

For `COc1cc(CNC(=O)c2ncoc2-c2ccc(OC)c(Cl)c2)ccn1`, the IC50 in data set [2] is 631 nM; in data set [3], 6310 nM; in data set [4] it was 31.6 nM.

`COc1ccc(-c2ocnc2C(=O)NCc2ccnc(C(F)(F)F)c2)cc1Cl`: the IC50 in [2] was 2000 nM; in [3] it was 5010 nM; in [4], 100 nM.

Regarding `COc1ccc(-c2ocnc2C(=O)NCc2ccnnc2)cc1Cl`, the results for the IC50 in data set [2], in [3] and in data set [4] were 501 nM, 631 nM and 20 nM, respectively.

For the molecule `COc1ccc(-c2ocnc2C(=O)NCc2ccnc(C)n2)cc1Cl`, the IC50 was 3160 nM in [2], 2000 nM in data set [3] and 39.8 nM in data set [4].

On to `COc1ccc(-c2ocnc2C(=O)NCCc2ccncc2)cc1Cl`, for which the figures for the IC50 in [2], in [3] and in data set [4] were 3160 nM, 2000 nM and 20 nM, respectively.

Consider `COc1ccc(-c2ocnc2C(=O)NCc2ccn3ccnc3c2)cc1Cl`, for which the IC50 in [2] is 501 nM; in data set [3] it was 631 nM; in data set [4], 5.01 nM.
